Laboratory results taken from ChEMBL document CHEMBL4765448, “Multiple biological active 4-aminopyrazoles containing trifluoromethyl and their 4-nitroso-precursors: Synthesis and evaluation” (Eur J Med Chem, 2020).
pIC50: −log10 of the molar value. In brackets after ≈: the same amount, converted by molar mass. Several values for one entry are separate records, joined by “and”; a condition that tells them apart may be missing. Equal entries are not always repeated. Activity calls are given as the source filed them. The rule behind the calls is not given here.

Test system: Trichophyton rubrum
Test: Antifungal activity against Trichophyton rubrum
Assay type: functional
Conditions: not given
Work on `OC(Cn1cncn1)(Cn1cncn1)c1ccc(F)cc1F` [FLUCONAZOLE] yielded an MIC of 6.25 µg/mL (≈ 20.4 µM).

Test system: Nannizzia gypsea
Test: Antifungal activity against Trichophyton gypseum
Assay type: functional
Conditions: not given
Compound `OC(Cn1cncn1)(Cn1cncn1)c1ccc(F)cc1F` [FLUCONAZOLE] has an MIC of 12.5 µg/mL (≈ 40.8 µM).

Test system: Trichophyton tonsurans
Test: Antifungal activity against Trichophyton tonsurans
Assay type: functional
Conditions: not given
In the case of `OC(Cn1cncn1)(Cn1cncn1)c1ccc(F)cc1F` [FLUCONAZOLE], the MIC was greater than 100 µg/mL.

Test system: Trichophyton violaceum
Test: Antifungal activity against Trichophyton violaceum
Assay type: functional
Conditions: not given
`OC(Cn1cncn1)(Cn1cncn1)c1ccc(F)cc1F` [FLUCONAZOLE] gave an MIC of 100 µg/mL (≈ 327 µM).

Test system: Trichophyton interdigitale
Test: Antifungal activity against Trichophyton mentagrophytes var. interdigitale
Assay type: functional
Conditions: not given
With `OC(Cn1cncn1)(Cn1cncn1)c1ccc(F)cc1F` [FLUCONAZOLE] the MIC was greater than 100 µg/mL.

Test system: Microsporum canis
Test: Antifungal activity against Microsporum canis
Assay type: functional
Conditions: not given
With `OC(Cn1cncn1)(Cn1cncn1)c1ccc(F)cc1F` [FLUCONAZOLE] the MIC was 100 µg/mL (≈ 327 µM).

Test system: Candida albicans
Test: Antifungal activity against Candida albicans
Assay type: functional
Conditions: not given
For `OC(Cn1cncn1)(Cn1cncn1)c1ccc(F)cc1F` [FLUCONAZOLE], the MIC was greater than 100 µg/mL.

Test system: not listed separately
Test: Antioxidant activity assessed as trolox equivalent of ABTS radical scavenging activity measured after 1 hr by UV-vis spectrophotometric method
Assay type: functional
Conditions: not given
How it was run: (§1)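 ABTS cation-radical decolorization was read spectrophotometrically as the fall in absorbance after 1 h. Trolox was the reference. TEAC was taken as the ratio of concentration-response slopes, test/Trolox, and IC50 was also derived. Data are mean ± SEM, n = 3.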
With `Nc1c(C(F)(F)F)n[nH]c1-c1cccs1` the Activity was 1.22 equiv and 1.1 equiv.
For `Cn1nc(C(F)(F)F)c(N)c1-c1ccco1`, the Activity was 0.04 equiv.
`Cc1ccc(-c2[nH]nc(C(F)(F)F)c2N)cc1` showed an Activity of 1.43 equiv.
For `Cc1c(C)c2c(c(C)c1O)CCC(C)(C(=O)O)O2` (configuration not stated) [TROLOX], the Activity was 1 equiv.
For `Nc1c(C(F)(F)F)n[nH]c1-c1ccccc1`, the Activity was 0.58 equiv and 1.35 equiv.

Test system: not listed separately
Test: Antioxidant activity assessed as ABTS radical scavenging activity measured after 1 hr by UV-vis spectrophotometric method
Assay type: functional
Conditions: not given
How it was run: as §1
`O=C1O[C@H]([C@@H](O)CO)C(O)=C1O` [ASCORBIC ACID] showed a pIC50 of 4.67.
With `Cc1ccc(-c2[nH]nc(C(F)(F)F)c2N)cc1` the pIC50 was 4.87.
With `Cc1c(C)c2c(c(C)c1O)CCC(C)(C(=O)O)O2` (configuration not stated) [TROLOX] the pIC50 was 4.70.

Test system: not listed separately
Test: Antioxidant activity assessed as AAPH scavenging activity by measuring residual fluorescence at 10 uM measured at 1 min interval for 30 mins by ORAC fluorescein assay relative to control
Assay type: functional
Conditions: not given
How it was run: (§2)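 ORAC-FL assay with fluorescein as the probe and AAPH as the peroxyl radical generator. The loss of fluorescence over time was followed, and the result is given as % fluorescence restored at 10 and 50 µM. Each value is the mean of two independent experiments.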
In the case of `Nc1c(C(F)(F)F)n[nH]c1-c1cccs1`, the Activity was 52.5% and 52.6%.
`O=c1c(O)c(-c2ccc(O)c(O)c2)oc2cc(O)cc(O)c12` [QUERCETIN] showed an Activity of 87.6%.
With `Nc1c(C(F)(F)F)n[nH]c1-c1ccccc1` the Activity was 63.1% and 59.7%.

Test system: not listed separately
Test: Antioxidant activity assessed as AAPH scavenging activity by measuring residual fluorescence at 50 uM measured at 1 min interval for 30 mins by ORAC fluorescein assay relative to control
Assay type: functional
Conditions: not given
How it was run: as §2
With `Nc1c(C(F)(F)F)n[nH]c1-c1cccs1` the Activity was 14% and 21.8%.
With `O=c1c(O)c(-c2ccc(O)c(O)c2)oc2cc(O)cc(O)c12` [QUERCETIN] the Activity was 90%.
With `Nc1c(C(F)(F)F)n[nH]c1-c1ccccc1` the Activity was 60.2% and 62.8%.

Test system: Erythrocyte
Test: Antioxidant activity in human erythrocytes assessed as protection against AAPH-induced hemolysis at 50 uM preincubated for 20 mins followed by AAPH addition and measured after 2 hrs by spectrophotometric method relative to control
Assay type: functional
Conditions: time 140 min, 2.333 h
How it was run: (§3)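 Erythrocyte hemolysis assay with AAPH as the free-radical initiator, testing 50 and 400 µM. Results are expressed as relative protection of membranes against oxidative damage, each the mean of two independent experiments.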
For `O=c1c(O)c(-c2ccc(O)c(O)c2)oc2cc(O)cc(O)c12` [QUERCETIN], the “fold change (FC)” value was 0.023.

Test system: Erythrocyte
Test: Antioxidant activity in human erythrocytes assessed as protection against AAPH-induced hemolysis at 400 uM preincubated for 20 mins followed by AAPH addition and measured after 2 hrs by spectrophotometric method relative to control
Assay type: functional
Conditions: time 140 min, 2.333 h
How it was run: as §3
In the case of `O=c1c(O)c(-c2ccc(O)c(O)c2)oc2cc(O)cc(O)c12` [QUERCETIN], the “fold change (FC)” value was 0.045.

Test system: HeLa
Test: Cytotoxicity against human HeLa cells
Assay type: functional, cell-based
Conditions: not given
With `Nc1c(C(F)(F)F)n[nH]c1-c1ccccc1` the Activity was “Dose-dependent effect”.

Same assay, conditions: Homo sapiens, HeLa; read-out: IC50
With `CC[C@@]1(O)C(=O)OCc2c1cc1n(c2=O)Cc2cc3ccccc3nc2-1` [CAMPTOTHECIN] the pIC50 was 5.78.
`COc1cccc2c1C(=O)c1c(O)c3c(c(O)c1C2=O)C[C@@](O)(C(=O)CO)C[C@@H]3O[C@H]1C[C@H](N)[C@H](O)[C@H](C)O1` [DOXORUBICIN] gave a pIC50 of 5.37.

Test system: NHDF
Test: Cytotoxicity against HDF cells
Assay type: cell-based, Homo sapiens
Conditions: Homo sapiens, NHDF; read-out: IC50
For `CC[C@@]1(O)C(=O)OCc2c1cc1n(c2=O)Cc2cc3ccccc3nc2-1` [CAMPTOTHECIN], the pIC50 was 5.27.
`COc1cccc2c1C(=O)c1c(O)c3c(c(O)c1C2=O)C[C@@](O)(C(=O)CO)C[C@@H]3O[C@H]1C[C@H](N)[C@H](O)[C@H](C)O1` [DOXORUBICIN] gave a pIC50 of 5.57.

Test system: not listed separately
Test: Selectivity index, ratio of IC50 for HDF cells to IC50 for human HeLa cells
Assay type: toxicity
Conditions: HDF cells versus HeLa cells, read-out: Ratio IC50
Compound `CC[C@@]1(O)C(=O)OCc2c1cc1n(c2=O)Cc2cc3ccccc3nc2-1` [CAMPTOTHECIN] has a selectivity ratio of 3.24.

Test system: Rattus norvegicus
Test: Antiinflammatory activity in rat model of carrageenan-induced paw edema assessed as inhibition of hind paw swelling at 15 mg/kg, ip measured after 1 hr relative to control
Assay type: functional
Conditions: not given
With `Cc1c(N(C)CS(=O)(=O)O)c(=O)n(-c2ccccc2)n1C` [METAMIZOLE] the inhibition was “inactive”.

Test system: Rattus norvegicus
Test: Antiinflammatory activity in rat model of carrageenan-induced paw edema assessed as inhibition of hind paw swelling at 15 mg/kg, ip measured after 3 hrs relative to control
Assay type: functional
Conditions: not given
With `Cc1c(N(C)CS(=O)(=O)O)c(=O)n(-c2ccccc2)n1C` [METAMIZOLE] the inhibition was “inactive”.
With `Nc1c(C(F)(F)F)n[nH]c1-c1ccccc1` the inhibition was “inactive”.

Test system: Rattus norvegicus
Test: Analgesic activity in rat assessed as prolongation of latency period at 15 mg/kg, ip measured after 1 hr by hot-plate test relative to control
Assay type: functional
Conditions: not given
How it was run: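 Hot-plate test in rats. Compounds were given by intraperitoneal injection. Latency was read at 1 h and, for some compounds, also at 2 h after dosing. Results are expressed as % prolongation of the latent period versus vehicle-treated control. Significance was given as p-values.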
With `Cc1c(N(C)CS(=O)(=O)O)c(=O)n(-c2ccccc2)n1C` [METAMIZOLE] the Activity was 59.8%.

Test system: Rattus norvegicus
Test: Antiinflammatory activity in rat model of carrageenan-induced paw edema assessed as inhibition of hind paw swelling at 15 mg/kg, ip measured after 5 hrs
Assay type: functional, organism-based
Conditions: not given
In the case of `Nc1c(C(F)(F)F)n[nH]c1-c1cccs1`, the Activity was “Active”.
In the case of `Cn1nc(C(F)(F)F)c(N)c1-c1ccco1`, the Activity was “Active”.
With `Cc1ccc(-c2[nH]nc(C(F)(F)F)c2N)cc1` the Activity was “Active”.
In the case of `Nc1c(C(F)(F)F)n[nH]c1-c1ccccc1`, the Activity was “Active”.
